ChEMBL document CHEMBL4145582, “Cytotoxic and Antibacterial Eremophilane Sesquiterpenes from the Marine-Derived Fungus Cochliobolus lunatus SCSIO41401” (J Nat Prod, 2018)
Active and inactive are the calls of the source. The calls are words filed in the database; no cut-off is given here.

How the values were obtained:
SGC-7901 = experiment: Cytotoxicity against human SGC7901 cells after 6 days by MTT assay; format: functional, cell-based; details: SGC-7901, 144 h
Method in brief: (§1)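 HepG-2 and SGC7901 cells; growth inhibition read by MTT method, with 5-fluorouracil as positive control.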

HepG2 = experiment: Cytotoxicity against human HepG2 cells after 6 days by MTT assay; format: functional, cell-based; details: HepG2, 144 h; method in brief: as §1
ACHN [1] = experiment: Induction of apoptosis in human ACHN cells assessed as late apoptotic cells at 1 uM after 72 hrs by Annexin V-FITC/propidium iodide staining based flow cytometric method (reference value: 0%); format: functional
Method in brief: (§2)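 ACHN cells are treated at 1, 2 and 4 μM for 24, 48 and 72 h. Cells are then double-stained with annexin V-FITC and propidium iodide and analysed by flow cytometry. Early apoptotic, late apoptotic, necrotic and viable fractions are quantified.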

Pasteurella multocida = experiment: Antimicrobial activity against Pasteurella multocida subsp. multocida ATCC 43137 after 24 hrs by serial dilution method; format: functional; details: ATCC 43137, 24 h
Method in brief: (§3)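 Serial broth dilution in 96-well microtiter plates. Compounds and controls are dissolved in DMSO as stock. Bacteria are grown overnight at 37 °C, then diluted to 10^6 cfu/mL. E. coli and S. aureus are grown in Luria–Bertani broth. P. multocida and E. rhusiopathiae are grown in trypticase soy broth with 10% calf serum. Plates are incubated at 37 °C for 24 h and read at 630 nm.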

Escherichia coli = experiment: Antimicrobial activity against Escherichia coli ATCC 25922 after 24 hrs by serial dilution method; format: functional; details: ATCC 25922, 24 h; method in brief: as §3
ACHN [2] = experiment: Induction of apoptosis in human ACHN cells assessed as viable cells at 2 uM after 72 hrs by Annexin V-FITC/propidium iodide staining based flow cytometric method (reference value: 100%); format: functional; details: read-out: Activity; method in brief: as §2
ACHN [3] = experiment: Induction of apoptosis in human ACHN cells assessed as early apoptotic cells at 4 uM after 24 hrs by Annexin V-FITC/propidium iodide staining based flow cytometric method (reference value: 0%); format: functional; method in brief: as §2
ACHN [4] = experiment: Induction of apoptosis in human ACHN cells assessed as late apoptotic cells at 1 uM after 48 hrs by Annexin V-FITC/propidium iodide staining based flow cytometric method (reference value: 0%); format: functional; method in brief: as §2
ACHN [5] = experiment: Induction of apoptosis in human ACHN cells assessed as early apoptotic cells at 1 uM after 24 hrs by Annexin V-FITC/propidium iodide staining based flow cytometric method (reference value: 0%); format: functional; method in brief: as §2
ACHN [6] = experiment: Induction of apoptosis in human ACHN cells assessed as viable cells at 1 uM after 24 hrs by Annexin V-FITC/propidium iodide staining based flow cytometric method (reference value: 100%); format: functional; details: read-out: Activity; method in brief: as §2
ACHN [7] = experiment: Induction of apoptosis in human ACHN cells assessed as late apoptotic cells at 4 uM after 48 hrs by Annexin V-FITC/propidium iodide staining based flow cytometric method (reference value: 0%); format: functional; method in brief: as §2
ACHN [8] = experiment: Induction of apoptosis in human ACHN cells assessed as necrotic cells at 2 uM after 72 hrs by Annexin V-FITC/propidium iodide staining based flow cytometric method (reference value: 0%); format: functional; method in brief: as §2
ACHN [9] = experiment: Induction of apoptosis in human ACHN cells assessed as late apoptotic cells at 2 uM after 48 hrs by Annexin V-FITC/propidium iodide staining based flow cytometric method (reference value: 0%); format: functional; method in brief: as §2
ACHN [10] = experiment: Induction of apoptosis in human ACHN cells assessed as late apoptotic cells at 4 uM after 24 hrs by Annexin V-FITC/propidium iodide staining based flow cytometric method (reference value: 0%); format: functional; method in brief: as §2
ACHN [11] = experiment: Induction of apoptosis in human ACHN cells assessed as necrotic cells at 4 uM after 24 hrs by Annexin V-FITC/propidium iodide staining based flow cytometric method (reference value: 0%); format: functional; method in brief: as §2
ACHN [12] = experiment: Induction of apoptosis in human ACHN cells assessed as early apoptotic cells at 4 uM after 72 hrs by Annexin V-FITC/propidium iodide staining based flow cytometric method (reference value: 0%); format: functional; method in brief: as §2
ACHN [13] = experiment: Induction of apoptosis in human ACHN cells assessed as viable cells at 1 uM after 48 hrs by Annexin V-FITC/propidium iodide staining based flow cytometric method (reference value: 100%); format: functional; details: read-out: Activity; method in brief: as §2
ACHN [14] = experiment: Induction of apoptosis in human ACHN cells assessed as viable cells at 4 uM after 48 hrs by Annexin V-FITC/propidium iodide staining based flow cytometric method (reference value: 100%); format: functional; details: read-out: Activity; method in brief: as §2
ACHN [15] = experiment: Induction of apoptosis in human ACHN cells assessed as viable cells at 2 uM after 24 hrs by Annexin V-FITC/propidium iodide staining based flow cytometric method (reference value: 100%); format: functional; details: read-out: Activity; method in brief: as §2
ACHN [16] = experiment: Induction of apoptosis in human ACHN cells assessed as necrotic cells at 4 uM after 72 hrs by Annexin V-FITC/propidium iodide staining based flow cytometric method (reference value: 0%); format: functional; method in brief: as §2
ACHN [17] = experiment: Induction of apoptosis in human ACHN cells assessed as early apoptotic cells at 2 uM after 48 hrs by Annexin V-FITC/propidium iodide staining based flow cytometric method (reference value: 0%); format: functional; method in brief: as §2
OS-RC-2 = experiment: Cytotoxicity against human OS-RC2 cells after 72 hrs by CCK8 assay; format: functional, cell-based; details: OS-RC-2, 72 h
Method in brief: (§4)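 Renal cancer lines ACHN, 786-O and OS-RC-2; cell viability read by CCK-8 assay, with sorafenib as positive control.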

ACHN [18] = experiment: Induction of apoptosis in human ACHN cells assessed as necrotic cells at 4 uM after 48 hrs by Annexin V-FITC/propidium iodide staining based flow cytometric method (reference value: 0%); format: functional; method in brief: as §2
ACHN [19] = experiment: Induction of apoptosis in human ACHN cells assessed as viable cells at 1 uM after 72 hrs by Annexin V-FITC/propidium iodide staining based flow cytometric method (reference value: 100%); format: functional; details: read-out: Activity; method in brief: as §2
ACHN [20] = experiment: Induction of apoptosis in human ACHN cells assessed as early apoptotic cells at 2 uM after 24 hrs by Annexin V-FITC/propidium iodide staining based flow cytometric method (reference value: 0%); format: functional; method in brief: as §2
ACHN [21] = experiment: Induction of apoptosis in human ACHN cells assessed as late apoptotic cells at 2 uM after 72 hrs by Annexin V-FITC/propidium iodide staining based flow cytometric method (reference value: 0%); format: functional; method in brief: as §2
ACHN [22] = experiment: Induction of apoptosis in human ACHN cells assessed as late apoptotic cells at 2 uM after 24 hrs by Annexin V-FITC/propidium iodide staining based flow cytometric method (reference value: 0%); format: functional; method in brief: as §2
ACHN [23] = experiment: Induction of apoptosis in human ACHN cells assessed as necrotic cells at 2 uM after 24 hrs by Annexin V-FITC/propidium iodide staining based flow cytometric method (reference value: 0%); format: functional; method in brief: as §2
ACHN [24] = experiment: Cell cycle arrest in human ACHN cells at 1 to 4 uM after 24 to 72 hrs by propidium iodide staining based flow cytometric method; format: functional
ACHN [25] = experiment: Induction of apoptosis in human ACHN cells assessed as viable cells at 2 uM after 48 hrs by Annexin V-FITC/propidium iodide staining based flow cytometric method (reference value: 100%); format: functional; details: read-out: Activity; method in brief: as §2
ACHN [26] = experiment: Induction of apoptosis in human ACHN cells assessed as necrotic cells at 1 uM after 24 hrs by Annexin V-FITC/propidium iodide staining based flow cytometric method (reference value: 0%); format: functional; method in brief: as §2
Staphylococcus aureus = experiment: Antimicrobial activity against Staphylococcus aureus subsp. aureus Rosenbach ATCC 25923 after 24 hrs by serial dilution method; format: functional; details: Rosenbach ATCC 25923, 24 h; method in brief: as §3
ACHN [27] = experiment: Induction of apoptosis in human ACHN cells assessed as viable cells at 4 uM after 24 hrs by Annexin V-FITC/propidium iodide staining based flow cytometric method (reference value: 100%); format: functional; details: read-out: Activity; method in brief: as §2
ACHN [28] = experiment: Induction of apoptosis in human ACHN cells assessed as necrotic cells at 2 uM after 48 hrs by Annexin V-FITC/propidium iodide staining based flow cytometric method (reference value: 0%); format: functional; method in brief: as §2
ACHN [29] = experiment: Induction of apoptosis in human ACHN cells assessed as viable cells at 4 uM after 72 hrs by Annexin V-FITC/propidium iodide staining based flow cytometric method (reference value: 100%); format: functional; details: read-out: Activity; method in brief: as §2
ACHN [30] = experiment: Induction of apoptosis in human ACHN cells assessed as early apoptotic cells at 4 uM after 48 hrs by Annexin V-FITC/propidium iodide staining based flow cytometric method (reference value: 0%); format: functional; method in brief: as §2
ACHN [31] = experiment: Induction of apoptosis in human ACHN cells assessed as necrotic cells at 1 uM after 72 hrs by Annexin V-FITC/propidium iodide staining based flow cytometric method (reference value: 0%); format: functional; method in brief: as §2
ACHN [32] = experiment: Induction of apoptosis in human ACHN cells assessed as early apoptotic cells at 1 uM after 72 hrs by Annexin V-FITC/propidium iodide staining based flow cytometric method (reference value: 0%); format: functional; method in brief: as §2
ACHN [33] = experiment: Induction of apoptosis in human ACHN cells assessed as early apoptotic cells at 1 uM after 48 hrs by Annexin V-FITC/propidium iodide staining based flow cytometric method (reference value: 0%); format: functional; method in brief: as §2
ACHN [34] = experiment: Induction of apoptosis in human ACHN cells assessed as early apoptotic cells at 2 uM after 72 hrs by Annexin V-FITC/propidium iodide staining based flow cytometric method (reference value: 0%); format: functional; method in brief: as §2
ACHN [35] = experiment: Induction of apoptosis in human ACHN cells assessed as necrotic cells at 1 uM after 48 hrs by Annexin V-FITC/propidium iodide staining based flow cytometric method (reference value: 0%); format: functional; method in brief: as §2
ACHN [36] = experiment: Induction of apoptosis in human ACHN cells assessed as late apoptotic cells at 1 uM after 24 hrs by Annexin V-FITC/propidium iodide staining based flow cytometric method (reference value: 0%); format: functional; method in brief: as §2
ACHN [37] = experiment: Cytotoxicity against human ACHN cells after 72 hrs by CCK8 assay; format: functional, cell-based; method in brief: as §4
786-0 = experiment: Cytotoxicity against human 786-O cells after 72 hrs by CCK8 assay; format: functional, cell-based; details: 786-0, 72 h; method in brief: as §4
ACHN [38] = experiment: Induction of apoptosis in human ACHN cells assessed as late apoptotic cells at 4 uM after 72 hrs by Annexin V-FITC/propidium iodide staining based flow cytometric method (reference value: 0%); format: functional; method in brief: as §2
[39] = system: Erysipelothrix rhusiopathiae; experiment: Antimicrobial activity against Erysipelothrix rhusiopathiae ATCC 19414 after 24 hrs by serial dilution method; format: functional; details: ATCC 19414, 24 h; method in brief: as §3

`O=c1[nH]cc(F)c(=O)[nH]1` [FLUOROURACIL] gave an IC50 (SGC-7901) of 12 µM and an IC50 (HepG2) of 12 µM.

For `C=C(/C=N/O)[C@]1(OC)C[C@@]2(C)C(=CC1=O)C=C[C@H](OC(=O)/C=C/C(C)=C/[C@@H](C)CC)[C@@H]2C`, the Activity (ACHN [1]) was 1.1%, the MIC (Pasteurella multocida) was > 100 mg/L and the MIC (Escherichia coli) was > 100 mg/L. The viability at 2 µM (ACHN [2]) was 80.5%, the Activity (ACHN [3]) was 1.1% and the Activity (ACHN [4]) was 1.2%. The Activity (ACHN [5]) was 0.6%, the viability at 1 µM (ACHN [6]) was 93.2% and the Activity (ACHN [7]) was 11.3%. It also gave an Activity (ACHN [8]) of 9%, an Activity (ACHN [9]) of 1.3% and an Activity (ACHN [10]) of 1.1%. For the same molecule, the Activity (ACHN [11]) was 21.8%, the Activity (ACHN [12]) was 83.8% and the IC50 (SGC-7901) was 17 µM. The viability at 1 µM (ACHN [13]) was 91.4%, the viability at 4 µM (ACHN [14]) was 50% and the viability at 2 µM (ACHN [15]) was 91.4%. For the same molecule, the Activity (ACHN [16]) was 0.8%, the Activity (ACHN [17]) was 2.3% and the IC50 (OS-RC-2) was > 50 µM. It also gave an Activity (ACHN [18]) of 19.5%, a viability at 1 µM (ACHN [19]) of 90.8% and an Activity (ACHN [20]) of 0.8%. For the same molecule, the Activity (ACHN [21]) was 3.8%, the Activity (ACHN [22]) was 0.7% and the Activity (ACHN [23]) was 7.2%. For the same molecule, the Activity (ACHN [24]) was “inactive”, the viability at 2 µM (ACHN [25]) was 87.1% and the Activity (ACHN [26]) was 5.5%. For the same molecule, the MIC (Staphylococcus aureus) was > 100 mg/L, the viability at 4 µM (ACHN [27]) was 76% and the Activity (ACHN [28]) was 9.3%. For the same molecule, the IC50 (HepG2) was 5.9 µM, the viability at 4 µM (ACHN [29]) was 6.9% and the Activity (ACHN [30]) was 19.2%. The Activity (ACHN [31]) was 6.2%, the Activity (ACHN [32]) was 1.8% and the Activity (ACHN [33]) was 1.3%. The Activity (ACHN [34]) was 6.8%, the Activity (ACHN [35]) was 6% and the Activity (ACHN [36]) was 0.7%. It also gave an IC50 (ACHN [37]) of 3.1 µM, an IC50 (786-0) of 27 µM and an Activity (ACHN [38]) of 8.5%. For the same molecule, the MIC [39] was > 100 mg/L.
